Only a selection was taken, and hits are over-represented in it overall.
ALR H2O2 inh: human ALR oxidase inhibition via reduced H2O2. P55789. purified ALR, DTT oxidation, H2O2 HRP-luminol luminescence. inhibition, % (concentration not given with the values). hit rate 3.8% among 290,000. AID 485317;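 active = mean replicate inhibition above about 79%, with every replicate also reaching it, limit read from the data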
Target sequence (P55789 whole entry, looked up): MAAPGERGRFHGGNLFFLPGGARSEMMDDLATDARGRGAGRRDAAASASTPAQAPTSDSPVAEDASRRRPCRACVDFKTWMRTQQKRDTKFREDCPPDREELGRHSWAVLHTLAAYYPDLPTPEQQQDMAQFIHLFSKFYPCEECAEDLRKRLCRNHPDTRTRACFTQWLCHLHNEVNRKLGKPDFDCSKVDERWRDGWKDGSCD
T cell HTS: T cell immune modulation candidate; 2C CD8+ T cell-vesicle binding, flow cytometry; stronger effect = lower value; response (vesicle binding), % at 7 µM; hit rate 0.068% among 330,000;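 active = response, share of CD8 T cells binding vesicles, and their 90th percentile fluorescence all below set limits, cut at about 80% in these data, passing the limit was not always enough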;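 note: values below 100% mean blocked vesicle binding to the CD8+ T cells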
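Assay system: 2C TCR transgenic mouse naive CD8+ T cells, MACS-purified | Read-out: CD8+ gate FL2 mean fluorescence as % of same-row positive control | Signal: High-throughput flow cytometry with anti-B7-1 and anti-CD8 staining | Timing: Binding step 1.5 h, 37 °C, antibody labelling 20 min, ice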
Glyco luc inh: blocks N-linked glycosylation in D54 reporter cells. D54 ERlucT glycosylation luciferase reporter, 24 h; percent of 100 nM tunicamycin response. reporter increase, % at 12.5 µM. hit rate 0.23% among 360,000. AID 588692;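 active = mean luciferase reporter signal, scaled so untreated is 0 and the glycosylation-blocking control 100, at or above a set limit in every replicate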;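 note: luciferase carries N-glycosylation sites so blocking glycosylation raises the light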
Large screens that a line does not name were inactive.

COc1ccc(NC2CCCN(C(=O)C3=NN(C)C(=O)CC3)C2)cc1OC (stereo not drawn)	ALR H2O2 inh 98
O=C(c1cccc2ccccc12)C1CCCN(C(=O)CCN2CCCO2)C1 (stereo not drawn)	none
Oc1ccccc1CNc1ccc2c(c1)OCCO2	ALR H2O2 inh 99
CN1C(=O)[C@H]2[C@@H](c3ccc(F)cc3)N3C(=O)c4ccccc4NC(=O)[C@@]3(C)[C@H]2C1=O	none (no result: ALR H2O2 inh)
Cc1cccc(CSC2=NCCN2C(=O)C2CC2)c1	none
Cc1cc(=O)[nH]c(SCc2cccc3ccccc23)n1	ALR H2O2 inh 98
COC(=O)c1ccccc1NC(=O)CN1CCN(Cc2ccccc2)CC1	none
CCCCN1C[C@H](C)[C@@H](CC(=O)NC)C1=O	none (no result: ALR H2O2 inh, T cell HTS)
COc1ccc(/C=N/NC(=O)c2cccc(S(=O)(=O)N3CCCC3)c2)cc1O	ALR H2O2 inh 97
COc1ccc(NC(=O)CSc2ccccn2)cc1	none
CC(OC(=O)CNS(=O)(=O)c1ccc(C#N)cc1)C(=O)Nc1ccc(Cl)cn1 (stereo not drawn)	none (no result: ALR H2O2 inh)
COc1ccc(-c2[nH]c(-c3ccc(C(=O)O)cc3)nc2-c2ccccc2)cc1	ALR H2O2 inh 98.6
CCCc1cc(=O)[nH]c(SCC(=O)c2cc(C)n(C)c2C)n1	ALR H2O2 inh 98
Cc1noc2ncnc(Sc3ccc(Br)cc3)c12	ALR H2O2 inh 99
Cc1ccc(NC(=O)C2CCCN(S(=O)(=O)c3cnc[nH]3)C2)cc1F (stereo not drawn)	none
CCN(CC)CCn1c2c(c(SCC(=O)Nc3ccc4c(c3)OCO4)nc1=O)CCC2	none
O=C(OC(C(=O)NCc1ccccc1)c1ccccc1)c1ccco1 (stereo not drawn)	none
N#CC1=C(N)Oc2n[nH]c(-c3cccs3)c2C1c1ccncc1 (stereo not drawn)	none (no result: ALR H2O2 inh)
NC(=O)c1nccc2ccccc12	none (no result: ALR H2O2 inh, T cell HTS)
CSc1ccc(C(O)c2ncc(-c3ccccc3Cl)[nH]2)cc1 (stereo not drawn)	none (no result: ALR H2O2 inh, T cell HTS)
Cn1nnnc1SCC(=O)Nc1ccc(S(=O)(=O)N2CCOCC2)cc1	none
O=C(O)c1ccc(NC(=S)NC(=O)c2ccc(-c3ccc(Br)cc3)o2)cc1	ALR H2O2 inh 92.5
COc1cc(C=NNC(=O)c2ccccc2NS(=O)(=O)c2cccs2)cc(OC)c1O	ALR H2O2 inh 99
COC(=O)c1ccc(COc2ccccc2/C=C(\C#N)C(=O)Nc2c(C)cccc2C)cc1	Glyco luc inh 37
CC(NC(=O)c1cccc(S(=O)(=O)N2CCN(Cc3ccccc3)CC2)c1)c1ccccc1Cl (stereo not drawn)	none (no result: ALR H2O2 inh, T cell HTS)
COc1ccccc1NS(=O)(=O)c1ccc(C)c(NC(=O)c2ccc(S(=O)(=O)N3CCCCCC3)cc2)c1	none
Cc1cc(Sc2nnc(N)s2)c2ccccc2n1	none
Cn1c(-c2ccc(F)cc2)cnc1NCc1cccc([N+](=O)[O-])c1	none
Nc1nc(CN2CCN(c3ccccc3)CC2)nc(N2CCCc3ccccc32)n1	ALR H2O2 inh 98.1
CCOC(=O)C1=NNC2(c3ccc(C)cc3)C(=O)N(c3ccccc3)C(=O)C12 (stereo not drawn)	none
O=c1o[nH]c(-c2ccccc2)c1-c1ccccc1	ALR H2O2 inh 89
Cc1nc2cc(NC(=O)c3ccco3)ccc2n1C	none
CCN1CCc2nc(SCC(=O)Nc3ccc(OC)cc3)c(C#N)cc2C1	ALR H2O2 inh 98.6
N/C(=N\OC(=O)c1ccc(Cl)cc1)c1ccc(Cl)cc1	none
CCn1c(C)nc2cc(C(=O)NNC(=S)Nc3ccccc3OC)ccc21	none (no result: Glyco luc inh)
Nc1cccc(-c2nc3ccccc3s2)c1	ALR H2O2 inh 99
Cc1cc(C)c(C#N)c(N2CCN(c3ccccc3F)CC2)n1	none (no result: ALR H2O2 inh)
O=C(NC1CCCCC1)C1CCN(S(=O)(=O)c2cccc3cccnc23)CC1	none
CS(=O)(=O)N1CCN=C1SCc1ccccc1	none
CC(=O)c1c(C)cc(C)c(CSc2nnc(-c3ccco3)o2)c1C	ALR H2O2 inh 90
Cc1cc(C(=O)NNC(=S)NC2CCCCC2)cs1	none
O=C(c1ccc(Cl)s1)N1CCN(c2ncccn2)CC1	none
COc1cc(C(=O)N2CCCCCCC2)ccc1OC1CCN(C(C)=O)CC1	none
CCOc1ccc(C2Nc3ccccc3NC3=C2C(=O)CC(C)(C)C3)cc1OC (stereo not drawn)	ALR H2O2 inh 98
Oc1ccc(Br)cc1-c1ccn[nH]1	none
CNC[C@H](Cc1cccc2ccccc12)NC[C@H](CCSC)NCC1CCC(C(C)(C)C)CC1 (stereo partly drawn)	none (no result: Glyco luc inh)
Cc1ccc(C)c(N2CCN(CCCNC(=O)Cn3cccc3C(=O)c3ccccc3)CC2)c1	none (no result: ALR H2O2 inh)
O=C(CSc1nccc(=O)[nH]1)NC1CCCCCCC1	none
CCOC(=O)C1CCN(Cc2c(F)cccc2Cl)CC1	ALR H2O2 inh 98
O=C(CN1CCOc2ccccc21)NCc1ccco1	none
CCN(CC)C(=O)C1=C(C)N(CCCN2CCCC2=O)C(=O)C(CC(=O)NCC2CCCCC2)C1 (stereo not drawn)	none (no result: ALR H2O2 inh, T cell HTS)
Cn1cc(SCC(N)=O)c2ccccc21	none (no result: ALR H2O2 inh)
Cn1c(=O)c2c(nc3n2CC(CO)O3)n(C)c1=O (stereo not drawn)	none
COc1ccccc1NCCC(=O)OCC(=O)NC1CCCCCC1	ALR H2O2 inh 98.8
Cn1c(SCC(=O)Nc2cccc3ccccc23)nc(O)cc1=O	ALR H2O2 inh 98.5
Cc1ccc(NC(=O)C2CCN(S(=O)(=O)c3cccc4cccnc34)CC2)nc1	ALR H2O2 inh 95.5
CCOc1ccccc1C(=O)NCC(=O)N(C)Cc1ccccc1C	none
c1ccc(CCCN2CCN(c3ccccc3)CC2)cc1	ALR H2O2 inh 86
COc1ccc2[nH]cc(CCNC(=O)Cn3cc(C)c(=O)[nH]c3=O)c2c1	none (no result: ALR H2O2 inh, T cell HTS)
O=C(NCc1ccccc1C(F)(F)F)C1CCC(=O)N(CCCc2ccccc2)C1 (stereo not drawn)	none
COc1cccc(NC(=O)CSc2nc(C)cs2)c1	none
CCOC(=O)/C(=N/Nc1ccc(OC)cc1)N1CCCc2ccccc21	none (no result: ALR H2O2 inh)
Oc1ccc(Br)cc1-c1cc(-c2ccco2)[nH]n1	ALR H2O2 inh 92.1
C=CCOc1ccc(C(=O)O)cc1Cl	none
Cc1c(C(=O)NCCN2C(=O)S/C(=C\c3cccnc3)C2=O)cccc1[N+](=O)[O-]	T cell HTS 18.7
CCn1c(C)nnc1SCC(=O)Nc1ccccc1OC	none
CSc1ccccc1CNc1nc(NCC2CC2)nc2ccsc12	none (no result: ALR H2O2 inh, T cell HTS)
CC(C)Cn1c(SC(C)C(=O)Nc2ccc(N3CCOCC3)cc2)nc2ccccc21 (stereo not drawn)	none
CCCCOc1ccc(C(=O)Nc2cc(C)c(OCC(=O)N3CCOCC3)c(C)c2)cc1	none (no result: ALR H2O2 inh)
CCC(C)Sc1ccc([C@@H]2[C@@H]3C(=O)N(C)C(=O)[C@@H]3[C@]3(C(=O)OC)CCCCN23)cc1 (stereo partly drawn)	none
CCN(CC(=O)Nc1cc(Cl)ccc1C)C(=O)CCS(=O)(=O)c1ccc(C)cc1	none
Cc1ccc(-c2cn3c(=S)[nH]nc3s2)cc1	ALR H2O2 inh 86
COc1ccc(C(=O)/C=C/Sc2nc3ccccc3o2)cc1	none
Cc1cc(NS(=O)(=O)c2ccc(NC(=O)c3cnc(Cl)c(Cl)c3)cc2)nc(C)n1	ALR H2O2 inh 98.7
CS(=O)(=O)NCC(c1cccnc1)N1CCN(c2ccccc2F)CC1 (stereo not drawn)	none
CCn1c(CSc2nc3ccccc3[nH]2)nc2cc(C(=O)O)ccc21	none
Cc1ccc(-c2nc(CS(=O)CC(=O)NC3CCCCC3)c(C)o2)cc1 (stereo not drawn)	ALR H2O2 inh 98.8
COc1cc(OC)cc(-n2nnnc2SCC(=O)N2CCCC2)c1	none

Screening data from PubChem BioAssay.
